Source: ChEMBL document CHEMBL3259808, “Optimization of antitrypanosomatid agents: identification of nonmutagenic drug candidates with in vivo activity” (J Med Chem, 2014)
pIC50: −log10 of the molar value.

Tests used:
Trypanosoma cruzi [1] = test: Antitrypanosomal activity against Trypanosoma cruzi Tulahuen 2 epimastigotes assessed as growth inhibition after 5 days; assay type: functional, organism-based
In short: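 Epimastigotes were grown axenically at 28 °C in BHI-tryptose with 5% FBS and seeded from a 5–7 day culture at 1 × 10⁶ cells/mL. Drug from a DMSO stock was added (final DMSO ≤0.4%; the control contained 0.4% DMSO). Duplicates were run. A600 was read at day 5, and % inhibition was calculated relative to day-0 and control readings. IC50 = concentration that halves the absorbance ratio.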

Trypanosoma cruzi [2] = test: Antitrypanosomal activity against Trypanosoma cruzi Sylvio X-10 amastigotes infected in African green monkey Vero cells assessed as eradication of amastigotes after 5 days by Giemsa staining-based assay; assay type: functional, organism-based; conditions: Sylvio X-10, Vero, 120 h
In short: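 VERO cells in RPMI 1640 with 10% hiFCS were allowed to adhere for 24 h at 37 °C in 5% CO₂, then infected with tissue-derived trypomastigotes at 10:1. Free parasites were washed off after 24 h, and cultures were treated at five compound doses (text gives 72 h / 5 days). Cultures were methanol-fixed and Giemsa-stained, and infected cells were counted among 300. Quadruplicates were run in three independent experiments. IC50/IC90 were obtained by sigmoidal regression.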

Trypanosoma cruzi [3] = test: Antitrypanosomal activity against Trypanosoma cruzi Sylvio X-10 amastigotes infected in African green monkey Vero cells assessed as eradication of amastigotes after 72 hrs by Giemsa staining-based assay; conditions: Sylvio X-10, Vero
[4] = Selectivity index, ratio of IC50 for African green monkey Vero cells to IC50 for Trypanosoma cruzi Sylvio X-10 amastigotes; assay type: toxicity, cell-based; conditions: read-out: Ratio IC50
In short: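 VERO cytotoxicity: cells exposed 48 h at 37 °C, 5% CO2 to serial dilutions from a maximum of 2000 μM (DMSO stocks; DMSO <0.1% control); growth inhibition read by MTT at 570 nm. Amastigote IC50: Sylvio X-10-infected VERO cells, five doses, infected cells counted among 300 (Giemsa), quadruplicate, three experiments, sigmoidal fit. SI = IC50 VERO / IC50 amastigote.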

[5] = Stability of the compound in aqueous solution assessed as compound remaining at 1 mM at pH 6 after 1 hr by TLC analysis; assay type: physicochemical; conditions: buffer, pH 6, 1 h, 1000 µM
In short: (§1)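 DMSO stocks diluted to final 1 mM in KCl·HCl pH 1.0, citrate pH 6.0, Tris·HCl pH 7.4 or borax·HCl pH 9.0 buffer. Incubated 1 h at 37 °C, then ethyl acetate extracts checked by TLC for decomposition products.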

[6] = Stability of the compound in aqueous solution assessed as compound remaining at 1 mM at pH 7.4 after 1 hr by TLC analysis; assay type: physicochemical; conditions: buffer, pH 7.4, 1 h, 1000 µM; in short: as §1
[7] = Stability of the compound in aqueous solution assessed as compound remaining at 1 mM at pH 9 after 1 hr by TLC analysis; assay type: physicochemical; conditions: buffer, pH 9, 1 h, 1000 µM; in short: as §1
Salmonella typhimurium [8] = test: Mutagenic activity in Salmonella typhimurium TA98 at 5 to 400 ug/plate by Ames test; assay type: toxicity, organism-based; conditions: salmonella enterica subsp. enterica serovar typhimurium
In short: (§2)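 Ames plate-incorporation assay with S. typhimurium TA98 in Vogel-Bonner E minimal glucose agar. Toxicity toward the bacteria was checked first. DMSO solutions were run in triplicate at five consecutive third-dilutions, starting at the highest non-toxic dose. Positive controls were 4-nitro-o-phenylenediamine (20.0 μg/plate) and 2-aminofluorene (10.0 μg/plate); DMSO was the negative control. Revertants were counted manually. A compound was called mutagenic when revertants were at least twice the negative control at two or more consecutive doses.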

Salmonella typhimurium [9] = test: Mutagenic activity in Salmonella typhimurium TA98 at 5 to 400 ug/plate by Ames test in presence of mouse liver S9 fraction; assay type: toxicity, organism-based; conditions: salmonella enterica subsp. enterica serovar typhimurium; in short: as §2
[10] = Selectivity index, ratio of IC50 for human RBC to IC50 for Trypanosoma cruzi Sylvio X-10 amastigotes
In short: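 Hemolysis: washed human erythrocytes (2% w/v in PBS) incubated 24 h at 37 °C with compound at final 50, 100 and 200 μM. Ten replicates per concentration. Hemoglobin release read at 405 nm against water lysis as 100%; amphotericin B 1.5 μM was the positive control. SI = IC50 red cells / parasite IC50 (Sylvio X-10 amastigotes or Tulahuen 2 epimastigotes).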

[11] = Trypanosoma cruzi, Tulahuen 2, 120 h

Compound | pIC50 (Trypanosoma cruzi [1]; [11]) | also measured
O=C1CS/C(=N\N=C\c2ccc([N+](=O)[O-])s2)N1c1ccccc1 (stereo in doubt; 10) | 4.89 | pIC50 (Trypanosoma cruzi [2]): < 4.60; IC90 (Trypanosoma cruzi [3]): > 25 µM
C=CCN1C(=O)CS/C1=N\N=C\c1cccs1 | < 4.60 | 
C=CCNC(=S)N/N=C/c1ccc2c(c1)OCO2 | < 4.60 | 
O=C1CS\C(=N/N=C/C=C/c2ccco2)N1c1ccccc1 | < 4.60 | 
O=[N+]([O-])c1ccc(/C=N/NC(=S)Nc2ccccc2)s1 | 5.40 | pIC50 (Trypanosoma cruzi [2]): 5.39; selectivity ratio [4]: 20
C=CCn1c(-c2ccc(Cl)cc2)cs/c1=N\N=C\c1ccc2c(c1)[n+]([O-])c(C)c(C)[n+]2[O-] | 4.82 | 
N/C(S)=N/N=C/c1ccc([N+](=O)[O-])s1 | 4.60 | 
C=CCN(C(C)=O)C1=NNC(c2ccc([N+](=O)[O-])s2)S1 (configuration not stated) | < 4.60 | 
C=CCn1c(-c2ccc(Cl)cc2)cs/c1=N/N=C/c1ccc([N+](=O)[O-])s1 | 4.85 | pIC50 (Trypanosoma cruzi [2]): < 4.60; IC90 (Trypanosoma cruzi [3]): > 25 µM
C=CCn1c(C)cs\c1=N/N=C/C=C/c1ccccc1 | < 4.60 | 
C=CCn1c(-c2ccc(Cl)cc2)cs/c1=N/N=C/c1cccs1 | < 4.60 | pIC50 (Trypanosoma cruzi [2]): 5.10
S=C(N/N=C/c1ccccc1)Nc1ccccc1 | 4.72 | 
C=CCn1c(-c2ccccc2)cs/c1=N\N=C\c1ccc(S(=O)(=O)O)o1 | < 4.60 | 
C=CCn1c(C)cs/c1=N\N=C\c1cccs1 | < 4.60 | pIC50 (Trypanosoma cruzi [2]): < 4.60; Stability [5]: Unstable; Stability [6]: Unstable; Stability [7]: Unstable; IC90 (Trypanosoma cruzi [3]): > 25 µM
C=CCN1C(=O)CS/C1=N\N=C\c1ccc([N+](=O)[O-])s1 | < 4.60 | pIC50 (Trypanosoma cruzi [2]): < 4.60; IC90 (Trypanosoma cruzi [3]): > 25 µM
C=CCn1c(-c2ccc(Br)cc2)cs\c1=N/N=C/C=C/c1cccs1 | < 4.60 | 
O=C1CS/C(=N\N=C\c2ccc([N+](=O)[O-])s2)N1c1ccccc1 (stereo in doubt; 13) |  | pIC50 (Trypanosoma cruzi [1]): < 4.60
C=CCn1c(-c2ccc(OC)cc2)cs\c1=N/N=C/C=C/c1cccs1 | < 4.60 | 
CC(=O)N(C1=NN(C(C)=O)C(c2cccs2)S1)c1ccccc1 (configuration not stated) | < 4.60 | 
C=CCn1c(-c2ccccc2)cs\c1=N/N=C/C=C/c1cccs1 | < 4.60 | 

Compound | pIC50 (Trypanosoma cruzi [1]; [11]) | also measured
C=CCN1C(=O)CS\C1=N/N=C\C=C\C=C\c1cccs1 | < 4.60 | 
C=CCn1c(-c2ccc(OC)cc2)cs/c1=N/N=C/c1ccc([N+](=O)[O-])s1 | 5.10 | pIC50 (Trypanosoma cruzi [2]): < 4.60; IC90 (Trypanosoma cruzi [3]): > 25 µM
Br.C=CCn1c(-c2ccc([N+](=O)[O-])cc2)cs\c1=N/N=C/C=C/c1ccco1 | < 4.60 | Activity (Salmonella typhimurium [8]): Toxic; Activity (Salmonella typhimurium [9]): Toxic
C=CCNC(=S)N/N=C/c1cc2ccccc2o1 | < 4.60 | 
Cc1cs/c(=N\N=C\c2cccs2)n1-c1ccccc1 | < 4.60 | 
C(=C\c1ccco1)/C=N/N=c1/scc(-c2ccccc2)n1-c1ccccc1 | 5.30 | 
C=CCNC(=S)N/N=C/c1ccc(O)cc1 | < 4.60 | 
C=CCn1c(-c2ccc(Cl)cc2)cs/c1=N\N=C\c1ccsc1 | 4.84 | 
C=CCn1c(-c2ccc(Cl)cc2)cs\c1=N/N=C/C=C/c1ccc([N+](=O)[O-])s1 | 5.00 | pIC50 (Trypanosoma cruzi [2]): 4.77; IC90 (Trypanosoma cruzi [3]): 25.4 µM
O=[N+]([O-])c1ccc(/C=N/N=c2\scc(-c3ccccc3)n2-c2ccccc2)s1 | < 4.60 | 
C=CCn1c(-c2ccccc2)cs/c1=N\N=C\c1ccc([N+](=O)[O-])s1 | 5.22 | pIC50 (Trypanosoma cruzi [2]): 4.60; selectivity ratio [4]: 5
C=CCn1c(C)cs/c1=N\N=C\c1ccco1 | < 4.60 | 
C=CCn1c(-c2ccc(Cl)cc2)cs/c1=N\N=C\c1ccc(Cl)cc1 | < 4.60 | 
S=C(N/N=C/C=C/c1ccco1)Nc1ccccc1 | 4.96 | 
C=CCN1C(=O)CS/C1=N/N=C\c1ccc(Cl)cc1 | < 4.60 | 
C=CCn1c(-c2ccccc2)cs\c1=N/N=C/C=C/c1ccccc1 | < 4.60 | 
C=CCNC(=S)N/N=C/c1ccc2ccccc2c1 | 5.27 | 
C=CCn1c(-c2ccccc2)cs/c1=N/N=C/c1cccs1 | < 4.60 | 
O=C1CS/C(=N\N=C\c2ccc([N+](=O)[O-])s2)N1 | < 4.60 | 
C=CCn1c(-c2ccc(Cl)cc2)cs\c1=N/N=C/C=C/c1cccs1 | < 4.60 | 

Compound | pIC50 (Trypanosoma cruzi [1]; [11]) | also measured
S=C(N/N=C/C=C/C=C/c1cccs1)Nc1ccccc1 | 5.77 | pIC50 (Trypanosoma cruzi [2]): < 4.60; IC90 (Trypanosoma cruzi [3]): > 25 µM
C=CCNC(=S)N/N=C/C=C/c1cccs1 | < 4.60 | Activity (Salmonella typhimurium [8]): Non-toxic; Activity (Salmonella typhimurium [9]): Non-toxic
C=CCn1c(-c2ccc3ccccc3c2)cs\c1=N/N=C/C=C/c1cccs1 | < 4.60 | 
C=CCn1c(C)cs/c1=N\N=C\c1ccc(S(=O)(=O)O)o1 | < 4.60 | 
C=CCn1c(-c2ccccc2)cs/c1=N/N=C/c1ccc([N+](=O)[O-])s1 | 4.70 | 
C=CCN1C(=O)CS\C1=N/N=C/C=C/c1ccco1 | < 4.60 | 
C=CCN(C(C)=O)C1=NN(C(C)=O)C(/C=C/c2ccco2)S1 (configuration not stated) | < 4.60 | 
C=CCNC(=S)N/N=C/c1ccc(SC)cc1 | 5.00 | 
C=CCNC(=S)N/N=C/C=C/c1ccccc1 | 5.18 | 
C=CCNC(=S)N/N=C/c1ccc(Cl)cc1 | 4.96 | 
C=CCn1c(-c2ccccc2)cs/c1=N\N=C\c1ccco1 | < 4.60 | 
C=CCNC(=S)N/N=C/c1cncc(Br)c1 | < 4.60 | 
Cc1cs/c(=N/N=C/C=C/c2ccco2)n1-c1ccccc1 | 4.60 | 
C=CCNC(=S)N/N=C/c1ccnc2ccccc12 | 4.77 | 
C=CCn1c(-c2ccc([N+](=O)[O-])cc2)cs\c1=N/N=C/C=C/c1cccs1 | < 4.60 | 
C=CCN(C(C)=O)C1=NNC(c2cccs2)S1 (configuration not stated) | < 4.60 | 
C(=N\N=c1/scc(-c2ccccc2)n1-c1ccccc1)/c1ccccc1 | < 4.60 | 
C[C@@H]1[C@H](O)[C@@H](C)/C=C/C=C/C=C/C=C/C=C/C=C/C=C/[C@H](O[C@@H]2O[C@H](C)[C@@H](O)[C@H](N)[C@@H]2O)C[C@@H]2O[C@](O)(C[C@@H](O)C[C@@H](O)[C@H](O)CC[C@@H](O)C[C@@H](O)CC(=O)O[C@H]1C)C[C@H](O)[C@H]2C(=O)O [AMPHOTERICIN B] |  | pIC50 (Trypanosoma cruzi [2]): 5.96; Ratio IC50 [10]: 10
O=C1CS\C(=N/N=C\C=C\C=C\c2cccs2)N1c1ccccc1 | < 4.60 | 
C=CCNC(=S)N/N=C/c1ccsc1 | < 4.60 | 
